A short description of data set [1]: Cytotoxicity against mouse J774 cells. It counts as cell-based. The following applies: read-out: ID50 (the source's name).
Data set [2] deals with Leishmania braziliensis. Briefly: Inhibition of Mitochondrial dehydrogenase in Leishmania braziliensis MHOM/BR/00/LTB300 at 20 uM after 30 to 240 mins by MTT dye reduction assay in relative to control.
Data set [3] deals with Trypanosoma cruzi. Briefly: Antitrypanosomal activity against Trypanosoma cruzi CL Brener trypomastigotes infected in Vero cells assessed as parasite lysis at 10 uM after 3 hrs relative to untreated control. It counts as functional. The procedure, abridged:
(§1)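 Cell-culture trypomastigotes released from infected Vero cells (37 °C, 5% CO2, 5–7 days), collected by centrifugation and allowed 4 h at 37 °C to swim off. Supernatant parasites exposed to 10.0–50.0 μM for 2–26 h; lysis counted in a Neubauer chamber relative to untreated parasites; three independent experiments.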

Data set [4] relates to Trypanosoma cruzi. Briefly: Inhibition of Mitochondrial dehydrogenase in Trypanosoma cruzi Y epimastigotes at 20 uM after 30 to 240 mins by MTT dye reduction assay in relative to control. The procedure, abridged: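 Y-strain epimastigotes, 10^6 per well in 500 µL, 20 μM compound, 28 °C for 30–240 min with time-matched untreated controls. MTT (50 µL of 5 mg/mL) added for 4 h more, stopped with acidic isopropanol, A570 read; activity expressed as % of untreated parasites.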

Data set [5] has as its system Trypanosoma cruzi. The data set can be described thus: Antitrypanosomal activity against Trypanosoma cruzi CL Brener trypomastigotes infected in Vero cells assessed as parasite lysis at 25 uM after 19 hrs relative to untreated control. It is filed as functional. Put shortly: as §1
Data set [6] is described as follows: Selective index, ratio of ID50 for mouse J774 cells to ID50 for Trypanosoma cruzi Tulahuen 2.
Data set [7] relates to Trypanosoma cruzi. The data set can be described thus: Trypanocidal activity against Trypanosoma cruzi CL Brener amastigotes infected in Vero cells assessed as parasite infection at 5 uM after 72 hrs. It counts as functional. Put shortly: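 Vero cells (4×10^7/L) on coverslips in modified Eagle's medium + 3% FBS, 37 °C; after 24 h infected with trypomastigotes (5×10^9/L) ± compound. Non-internalized parasites removed at 24 h, fresh medium ± compound, 72 h further incubation; May-Grünwald-Giemsa stain, 500 cells scored for % infected and amastigotes per cell; endocytic index = product of the two.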

Data set [8] concerns Trypanosoma cruzi. Briefly: Antitrypanosomal activity against Trypanosoma cruzi Y epimastigotes after 5 days by MTT assay. It counts as functional. To be noted: 120 h, read-out: ID50. Put shortly: (§2)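 Epimastigotes (T. cruzi strains, BHI-Tryptose + 5% FBS, 28 °C) or L. braziliensis LTB300 promastigotes (axenic RPMI + 5% FBS, 28 °C) from exponential culture in 24-well plates; compounds from DMSO stock added for 5 days. Washed in PBS, 0.4 mg/mL MTT at 37 °C for 3 h, formazan dissolved in DMSO, OD595 read. Triplicate per concentration, six growth controls; 1.0–50.0 μM dose-response, ID50 = concentration reducing absorbance ratio to 50%; three independent experiments.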

In data set [9] the test system is Trypanosoma cruzi. The data set can be described thus: Antitrypanosomal activity against Trypanosoma cruzi CL Brener trypomastigotes infected in Vero cells assessed as parasite lysis at 10 uM after 22 hrs relative to untreated control. It is filed as functional. The procedure, abridged: as §1
The subject of data set [10] is Trypanosoma cruzi. The data set can be described thus: Antitrypanosomal activity against Trypanosoma cruzi Colombiana assessed as parasitic cytotoxicity at 25 uM after 5 days by MTT assay. It counts as functional. The procedure, abridged:
(§3)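 Single 25 μM dose for 5 days on exponential-phase epimastigotes in BHI-Tryptose + 5% FBS, 24-well plates; MTT 0.4 mg/mL, 3 h at 37 °C after PBS wash, formazan in DMSO, OD595. PCyt = [[…] (ODd − ODdm)/(ODc − ODcm)] × 100 with medium-only blanks, compound-in-medium blanks and growth controls; three independent experiments.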

In data set [11] the test system is Trypanosoma cruzi. Briefly: Antitrypanosomal activity against Trypanosoma cruzi CL Brener epimastigotes assessed as parasitic cytotoxicity at 25 uM after 5 days by MTT assay. It is filed as functional. The procedure, abridged:
as §3

Data set [12] concerns Trypanosoma cruzi. Briefly: Antitrypanosomal activity against Trypanosoma cruzi CL Brener trypomastigotes infected in Vero cells assessed as parasite lysis at 10 uM after 26 hrs relative to untreated control. It is filed as functional. Put shortly:
as §1

The subject of data set [13] is Leishmania braziliensis. Briefly: Antiparasitic activity against Leishmania braziliensis MHOM/BR/00/LTB300 after 5 days by MTT assay. To be noted: MHOM/BR/00/LTB300, 120 h, read-out: ID50. It counts as functional. The procedure, abridged: as §2
Data set [14] has as its system Trypanosoma cruzi. Briefly: Reduction of end products excretion levels in Trypanosoma cruzi Y epimastigotes after 2 days by [1H]NMR method. It is filed as functional, organism-based. Put shortly:
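Y-strain epimastigotes treated 2 days with 5 μM compound; culture centrifuged 1500 g, 10 min, 4 °C, parasite-free supernatant stored at −20 °C. Supernatant plus DMF internal standard and D2O run by 1H NMR with water suppression; metabolite peaks confirmed by spiking and standards, compared to untreated and parasite-free medium.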

A further data set relates to J774. Briefly: Cytotoxicity against mouse J774 cells at 100 uM relative to 5-((hydroxyimino)methyl)-2,2-dimethyl-2H-benzo[d]imidazole 1,3-dioxide. It counts as cell-based. To be noted: j774, 100 µM.
The subject of data set [15] is Trypanosoma cruzi. Briefly: Antitrypanosomal activity against Trypanosoma cruzi Tulahuen 2 epimastigotes assessed as inhibition of parasite growth after 5 days. It is filed as functional. To be noted: Trypanosoma cruzi, Tulahuen 2, 120 h; read-out: ID50 (the source's name). Put shortly: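 Stationary-phase (10-day) Tulahuen 2 epimastigotes inoculated at 1×10^6 cells/mL in BHI-Tryptose + 5% FBS, 28 °C, drug added from DMSO stock (final DMSO ≤0.4%; control 0.4% DMSO). Growth followed as A600; inhibition from day-5 vs day-0 absorbance relative to control. ID50 = concentration reducing absorbance ratio to 50%; three independent experiments.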

Data set [16] concerns Trypanosoma cruzi. Briefly: Decrease of glucose uptake in Trypanosoma cruzi Y epimastigotes after 4 hrs relative to control. It is filed as functional, organism-based. Put shortly:
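Y-strain epimastigotes (80×10^6/mL) washed and resuspended in PBS with 1 mM glucose, exposed 4 h to 20 μM compound from DMSO. Parasite-free supernatant refluxed 1 h with Benedict's reagent; remaining glucose quantified at 700 nm against a calibration curve.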

The subject of data set [17] is Trypanosoma cruzi. The data set can be described thus: Antitrypanosomal activity against Trypanosoma cruzi CL Brener trypomastigotes infected in Vero cells assessed as parasite lysis at 50 uM after 19 hrs relative to untreated control. It is filed as functional. Put shortly: as §1
Data set [18] can be described thus: Selective index, ratio of ID50 for mouse J774 cells to ID50 for Leishmania braziliensis LTB300.
Data set [19] has as its system Trypanosoma cruzi. The data set can be described thus: Trypanocidal activity against Trypanosoma cruzi CL Brener amastigotes infected in Vero cells assessed as parasite infection at 2.5 uM after 72 hrs.
The subject of data set [20] is Trypanosoma cruzi. Briefly: Antitrypanosomal activity against Trypanosoma cruzi CL Brener trypomastigotes infected in Vero cells assessed as parasite lysis at 10 uM after 2 hrs relative to untreated control. It counts as functional. Put shortly: as §1
Data set [21] has as its system Trypanosoma cruzi. The data set can be described thus: Antitrypanosomal activity against Trypanosoma cruzi CL Brener trypomastigotes infected in Vero cells assessed as parasite lysis at 5 uM after 22 hrs relative to untreated control. It is filed as functional.
The test system of data set [22] is Trypanosoma cruzi. The data set can be described thus: Antitrypanosomal activity against Trypanosoma cruzi CL Brener epimastigotes after 5 days by MTT assay. It counts as functional. To be noted: 120 h, read-out: ID50. Put shortly: as §2
The test system of data set [23] is Trypanosoma cruzi. The data set can be described thus: Antitrypanosomal activity against Trypanosoma cruzi CL Brener trypomastigotes infected in Vero cells assessed as parasite lysis at 50 uM after 2 hrs relative to untreated control. It counts as functional. The procedure, abridged: as §1

The source made the active and inactive calls. The calls are words filed in the database; no cut-off is given here.

For the compound `Cc1ccc2c(c1)=[N+]([O-])C1(CCCC1)[N+]=2[O-]`, in data set [1], the CC50 was 63 µM. Besides, the outcome with Leishmania braziliensis [2], in the data set on Trypanosoma cruzi [14] and with Trypanosoma cruzi [16] was Active. In addition, the Activity was 39% with Trypanosoma cruzi [3]; 24% in the data set on Trypanosoma cruzi [5]; 14.7% in the data set with Trypanosoma cruzi [7]; 25% with Trypanosoma cruzi [9]; 59.3% in the data set on Trypanosoma cruzi [10]; 56.5% in the data set with Trypanosoma cruzi [11]. Besides, the Activity was found to be 24% with Trypanosoma cruzi [12]; 1.22% with J774; 52% in the data set with Trypanosoma cruzi [17]; 34.8% in the data set on Trypanosoma cruzi [19]; 1% in the data set on Trypanosoma cruzi [20]. In addition, in the data set with Trypanosoma cruzi [4], the outcome was inactive. Moreover, the values for the Ratio in data set [6] and in [18] were 8 and 7.1, respectively. Moreover, the IC50 in the data set on Trypanosoma cruzi [8] was 15.8 µM; with Leishmania braziliensis [13], 8.9 µM; in the data set on Trypanosoma cruzi [15], 7.9 µM.

For the compound `CC1(C)[N+]([O-])=c2ccc(/C=C/c3ccccc3)cc2=[N+]1[O-]`, the Activity with Trypanosoma cruzi [3] stood at 32%; in the data set on Trypanosoma cruzi [5] it was 64%; in the data set on Trypanosoma cruzi [9], 84%; in the data set on Trypanosoma cruzi [10], 92.3%; with Trypanosoma cruzi [11], 78.4%; in the data set on Trypanosoma cruzi [12], 100%. Also, the Activity in the data set with Trypanosoma cruzi [21] is given as 31%; with Trypanosoma cruzi [17], 100%; in the data set on Trypanosoma cruzi [20], 3%; in the data set with Trypanosoma cruzi [23] it was 32%. Further, the IC50 with Trypanosoma cruzi [8] was 6 µM; in the data set with Leishmania braziliensis [13], 3.5 µM; with Trypanosoma cruzi [15], 3.4 µM; in the data set with Trypanosoma cruzi [22], 8.5 µM. Further, the outcome in the data set on Trypanosoma cruzi [14] was Active.

The values above are taken from ChEMBL document CHEMBL1155286, “Second generation of 2H-benzimidazole 1,3-dioxide derivatives as anti-trypanosomatid agents: synthesis, biological evaluation, and mode of action studies” (Eur J Med Chem, 2009).
